Results on 7 compounds are retold here after publication PMC5221453 (British Journal of Pharmacology, 2016).

Read-outs that look alike come from different tables or passages of the source.

For data set [1] the following is noted: humans, ref Gergely et al., 2012, Brooks et al., 2013, Brossard et al.; cited from earlier work.
Data set [2] concerns humans. The conditions noted are these: cited from earlier work; for decrease in the lymphocyte count: psoriasis patients, ref Vaclavkova et al., 2014.
The target in another data set is T1, human S1P4 receptor (Homo sapiens, UniProt O95977).
T1 sequence (O95977 1-384): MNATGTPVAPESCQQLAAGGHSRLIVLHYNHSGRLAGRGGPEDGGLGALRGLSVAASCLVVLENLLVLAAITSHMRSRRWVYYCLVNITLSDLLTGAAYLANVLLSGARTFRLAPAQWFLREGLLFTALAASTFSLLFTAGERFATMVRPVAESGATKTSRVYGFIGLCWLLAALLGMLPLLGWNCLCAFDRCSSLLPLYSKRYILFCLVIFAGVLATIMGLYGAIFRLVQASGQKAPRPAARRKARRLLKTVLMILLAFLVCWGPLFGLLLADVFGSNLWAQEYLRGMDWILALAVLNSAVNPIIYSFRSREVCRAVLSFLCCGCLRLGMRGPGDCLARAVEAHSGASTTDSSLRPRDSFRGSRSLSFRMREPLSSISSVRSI
Nature of the data set: Ca2+ mobilization assay, human S1P4 receptor-expressing cells. Format: cell-based. On the technique in general: Calcium assays in cells follow changes in intracellular calcium, usually with a dye or a luminescent sensor.

Data set [3] is described as follows: Tissue distribution in rats. The data set is classed as in vivo, SD rats. The conditions noted are these: rat, single oral 1 mg·kg^−1 of amiselimod or fingolimod. In outline:
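SD rats fasted 15 h received a single oral 1 mg·kg−1 test compound without anaesthesia. Rats killed at 24 or 48 h were fed at 8 h. Plasma and heart homogenates underwent solid-phase extraction. Parent and phosphate metabolite were measured by LC–MS/MS. Parameters were derived by non-compartmental analysis. Dosing/sampling and analysis were done by separate researchers unaware of treatment.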

Data set [4] concerns cardiac Na+ and Ca2+ channels in HCMs. Description: Cardiac Na+ and Ca2+ channels in HCMs. Format: cell-based, human. Conditions: data not shown.
In a further data set the target is human S1P3 receptor (Homo sapiens, UniProt Q99500). Nature of the data set: Ca2+ mobilization assay, human S1P3 receptor-expressing cells. Format: cell-based.
Data set [5] concerns GIRK channels in human atrial myocytes. Description: Human GIRK channel assay in human atrial myocytes. The conditions noted are these: 20 μmol·L^−1 carbachol. The data set is classed as cell-based. In outline: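 Atrial myocytes were isolated from a human atrial specimen taken during cardiac surgery. GIRK current was recorded by whole-cell patch clamp at 37 ± 1°C and elicited by rapid superfusion with 20 μmol·L−1 carbachol. Current was read on a pulse to −100 mV from a −90 mV holding potential. Values were normalized to the carbachol-evoked increase. Four myocytes per condition were analysed by a blinded researcher.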

The next data set concerns the target human S1P1 receptor (Homo sapiens, UniProt P21453). Description: Ca2+ mobilization assay, human S1P1 receptor-expressing cells. Format: cell-based.
Data set [6] concerns humans. Conditions: clinical dose 0.5 mg, ref Schmouder et al., 2012; cited from earlier work.
Data set [7] relates to healthy subjects. Description: Phase I multiple ascending dose trial: heart rate and ECG. Format: in vivo, human. In outline:
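Healthy men received oral test compound at 0.125–0.75 mg or placebo for 21 days, fed. Heart rate came from 24 h 12-lead Holter ECG against a day −1 baseline, with telemetry on day 1. Mean hourly rate was fitted by a linear mixed model with a pre-dose covariate. The 1–12 h nadir was compared by ANCOVA (day −1 covariate), giving LS mean differences versus placebo with 95% CI.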

Data set [8] concerns healthy subjects. Nature of the data set: Phase I multiple ascending dose trial: peripheral lymphocyte counts. Format: in vivo, human. The conditions noted are these: 0.75 mg, day 21. In outline:
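Healthy men received oral test compound (0.125–0.75 mg) or placebo for 21 days in the fed state. Absolute lymphocyte counts were taken at screening and on days −2, 1–12, 14, 16, 18, 20–25, 28, 35, 42, 56 and 70.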

The next data set deals with cynomolgus monkeys. The data set is classed as in vivo, cynomolgus monkeys (Macaca fascicularis). Conditions: conscious monkeys, oral, doses up to 30 mg·kg^−1.
Data set [9] deals with healthy subjects. Description: Phase I multiple ascending dose trial: adverse events. The data set is classed as in vivo, human. Put shortly:
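Randomized, double-blind, placebo-controlled, parallel multiple-ascending-dose study in healthy men aged 18–45. Oral test compound was given at 0.125, 0.25, 0.5 or 0.75 mg (10 subjects per dose) or placebo (n = 10) over 21 days in the fed state. Follow-up visits were on days 28, 35, 42, 56 and 70. Adverse events were recorded throughout the study.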

A short description of data set [10]: Phase I multiple ascending dose trial: pharmacokinetic assessment. The data set is classed as in vivo, human. Put shortly:
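Healthy men received oral test compound (0.125–0.75 mg, 10 per dose) for 21 days, fed. Blood was sampled on days 1–12, 14, 16, 18, 20–25, 28, 35, 42, 56 and 70. Parent and phosphate metabolite were measured in plasma and urine by validated LC/MS/MS, with LLOQ 0.05 ng·mL−1.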

The mark [11] stands for this setting: healthy subjects receiving amiselimod, all doses.

Sequence of human S1P1 receptor (P21453 whole entry): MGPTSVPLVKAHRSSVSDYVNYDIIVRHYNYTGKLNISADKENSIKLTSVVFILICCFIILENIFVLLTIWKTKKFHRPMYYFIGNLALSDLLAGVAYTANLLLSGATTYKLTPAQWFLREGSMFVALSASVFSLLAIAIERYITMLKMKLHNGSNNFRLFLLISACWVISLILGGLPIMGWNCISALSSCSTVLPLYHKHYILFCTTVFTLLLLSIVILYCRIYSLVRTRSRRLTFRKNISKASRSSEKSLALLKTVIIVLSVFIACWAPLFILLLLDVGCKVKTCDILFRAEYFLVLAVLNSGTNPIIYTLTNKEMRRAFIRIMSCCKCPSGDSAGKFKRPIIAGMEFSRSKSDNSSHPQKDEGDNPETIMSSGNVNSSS
Sequence of human S1P3 receptor (Q99500 whole entry, the tested form may be a part): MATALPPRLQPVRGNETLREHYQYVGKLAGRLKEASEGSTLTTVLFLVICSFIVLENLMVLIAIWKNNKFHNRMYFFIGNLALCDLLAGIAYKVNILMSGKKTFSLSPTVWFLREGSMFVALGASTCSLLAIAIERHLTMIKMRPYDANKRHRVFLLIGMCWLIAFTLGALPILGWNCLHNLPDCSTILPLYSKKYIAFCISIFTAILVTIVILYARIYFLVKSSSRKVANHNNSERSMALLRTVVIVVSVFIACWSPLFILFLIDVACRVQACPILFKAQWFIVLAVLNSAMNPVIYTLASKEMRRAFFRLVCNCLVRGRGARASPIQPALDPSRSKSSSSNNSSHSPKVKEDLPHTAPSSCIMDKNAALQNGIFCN

Take `CCC/N=C1\S/C(=C\c2ccc(OC[C@H](O)CO)c(Cl)c2)C(=O)N1c1ccccc1C` [ponesimod]: the t1/2 in [1] is 21.7 to 33.4 h. Also, the “decrease in the lymphocyte count” value with humans [2] (20 mg, Phase II) is recorded as 56%; in the data set with humans [2] (40 mg, Phase II) it was 65%.

Broadly, the EC50 is the concentration giving half of the maximal effect. Consider `CCCCCCCCc1ccc(CC[C@](N)(CO)COP(=O)(O)O)cc1` [Fingolimod‐P, Fingolimod phosphate], for which the EC50 on human S1P4 receptor (read-out: EC50 values (95% CI), S1P4, agonist activity, intracellular Ca2+ mobilization, geometric mean) was found to be 66.3 nM. In [3], the “heart AUC0–last” value is listed as 17 182 ng·h·g^−1, the “heart Cmax” value came out at 479 ng/g and the “plasma AUC0–last” value came to 556 ng·h/mL. In data set [4], the “effect on cardiac Na+ and Ca2+ channels” value is given as “did not affect”.

For the compound `CCCCCCCCCCCCC/C=C/[C@@H](O)[C@@H](N)COP(=O)(O)O` [S1P, sphingosine 1‐phosphate], the EC50 came out at 0.16 nM on human S1P3 receptor, 82.7 nM at human S1P4 receptor and 0.18 nM at human S1P1 receptor. The “GIRK current reached, of the maximal current increase evoked by carbachol” value in data set [5] is “more than 90%”.

As for `CCc1cc(/C(C)=N/OCc2ccc(C3CCCCC3)c(C(F)(F)F)c2)ccc1CN1CC(C(=O)O)C1` [siponimod], the t1/2 in data set [1] is 21.9 to 36.3 h. Also, the lymphocyte count decrease in the data set with humans [2] (2 mg, RRMS patients, Phase II, ref Selmaj et al., 2013) is 70%.

In the case of `CCCCCCCCc1ccc(CCC(N)(CO)CO)cc1` [Fingolimod, fingolimod], the “decrease in heart rate” value in the data set with humans [6] was 6.2 bpm. Further, the “effect on cardiac Na+ and Ca2+ channels” value in [4] is “did not affect”. Moreover, the “lymphocyte counts decreased below the baseline” value in the data set with humans [2] (0.5 mg, RRMS patients, ref Kappos et al., 2010) is given as 73%.

`CCCCCCCOc1ccc(CCC(N)(CO)CO)cc1C(F)(F)F.Cl` [Amiselimod, 2‐amino‐2‐{2‐[4‐(heptyloxy)‐3‐(trifluoromethyl)phenyl]ethyl}propan‐1,3‐diol hydrochloride]: the “nadir (1–12 h) mean hourly heart rate, LS mean” value with healthy subjects [7] (0.5 mg, day 1) came out at 62.213 bpm. In addition, the “nadir (1–12 h) mean hourly heart rate, LS mean” value in the data set on healthy subjects [7] (0.75 mg, day 1) came to 61.952 bpm. For the same compound, in the data set on healthy subjects [7] (0.125–0.75 mg), the “ECG Holter transient AV conduction abnormalities, subjects” value is listed as “five subjects”; the “PR interval, QRS width, QT interval, QTcB interval, QTcF interval and RR interval” value is on record as “not affected”. For the same compound, in the data set on healthy subjects [7] (up to the 0.75 mg dose, day 1), the “decrease in heart rate versus placebo” value is listed as “no significant decrease”. For the same compound, in the data set on healthy subjects [8], the “decrease in trough lymphocyte counts” value is 60%. In addition, in the data set on cynomolgus monkeys, the “effect on blood pressure” value is reported as “did not affect” and the “effects on heart rate or ECG parameters (PR interval, QRS duration, QT interval, QTc)” value was “no effects”. For the same compound, in the data set with healthy subjects [9] (0.125 mg), the “mild AEs, subjects” value was 8 subjects and the “moderate AEs, subjects” value is reported as 1 subjects. Further, in the data set with healthy subjects [9] (0.25 mg), the “mild AEs, subjects” value amounted to 4 subjects. Moreover, in the data set on healthy subjects [9] (0.5 mg), the “mild AEs, subjects” value was found to be 9 subjects and the “moderate AEs, subjects” value is given as 1 subjects. In addition, in the data set on healthy subjects [9] (0.75 mg), the “mild AEs, subjects” value is 7 subjects and the “moderate AEs, subjects” value was 1 subjects. Further, in the data set on healthy subjects [9] (setting [11]), the “number of subjects reporting AEs” value worked out at 28 subjects and the “total number of AEs reported” value was found to be 74 AEs. Moreover, in the data set on healthy subjects [9] (healthy subjects, during the study), the “severe AEs or serious AEs” value is given as “no severe AEs or serious AEs”. In addition, the “accumulation ratios (range)” value in data set [10] (healthy subjects, after 21 day dosing) is listed as 16–29. Moreover, in data set [10] (healthy subjects, day 21), the “administered dose excreted in the urine” value is reported as “Less than 0.2%”. For the same compound, the “mean t1/2” value in [10] (healthy subjects, plasma, across 0.125–0.75 mg doses) lay in the range of 15.8 to 17.5 days. Besides, the “period of accumulation to steady state” value in data set [10] (humans, inferred from long t1/2) is listed as “approximately 10 weeks”. Also, the EC50 on human S1P1 receptor was over 1000 nM. The “agonist activity at S1P1 receptors” value on human S1P1 receptor (up to 1000 nmol·L^−1) is “no agonist activity”.

`CC(C)Oc1ccc(-c2nc(-c3cccc4c3CC[C@@H]4NCCO)no2)cc1C#N` [ozanimod]: the t1/2 in [1] is on record as 17.1 h. Further, the “lymphocyte count decrease from baseline” value in the data set on humans [2] (1 mg, healthy volunteers, ref Olson et al., 2013, Sandborn et al., 2015) is 65%.
